Test results as given in ChEMBL document CHEMBL4311988, “Identification of novel non-nucleoside vinyl-stilbene analogs as potent norovirus replication inhibitors with a potential host-targeting mechanism” (Eur J Med Chem, 2019).
Active and inactive are the calls of the source. The calls are words filed in the database; no cut-off is given here.

Legend:
Norovirus [1] = experiment: Antiviral activity against human norovirus infected in human HG23 cells assessed as inhibition of viral replication at 10 uM after 3 days by qRT-PCR analysis relative to control; assay type: functional; set-up: scale not given: the % may be the effect or the level left
[2] = Cytotoxicity against human HG23 cells assessed as cell viability at 10 uM after 3 days by tetrazolium dye based assay relative to control; details: read-out: Activity
In short: (§1)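 HG23 cells were treated with DMSO or compound for 3 days, at 10 μM for single-point testing or across a dose range for CC50. Viability was read with a tetrazolium salt (EZ-CYTOX) reagent. Values are means of the most representative triplicate experiment with standard deviations.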

[3] = Cytotoxicity against human HG23 cells assessed as reduction in cell viability after 3 days by tetrazolium dye based assay; in short: as §1
Norovirus [4] = experiment: Antiviral activity against human norovirus infected in human HG23 cells assessed as inhibition of viral replication after 3 days by qRT-PCR analysis; assay type: functional, organism-based; details: HG23, 72 h
[5] = Therapeutic index, ratio of CC50 for cytotoxicity against human HG23 cells harboring human norovirus replicons to EC50 for antiviral activity against norovirus infected in human HG23 cells; assay type: toxicity, cell-based; details: read-out: Ratio CC50/EC50
Norovirus [6] = experiment: Antiviral activity against human norovirus infected in HG23 cells assessed as inhibition of neomycin phosphotransferase protein expression after 5 days by Western blot analysis; assay type: functional, organism-based; details: HG23, 120 h
Norovirus GII.4 = experiment: Inhibition of norovirus GII.4 RNA-dependent RNA polymerase using poly(C)RNA as substrate incubated for 10 mins and measured after 15 mins by picogreen staining based assay
In short: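 Recombinant human norovirus GII.4 Sydney 2012 RdRp (400 ng) was preincubated with compound (10 μM) or DMSO (0.5% v/v) for 10 min at 25 °C. It was then added to 5 μM rGTP, 6 μg/mL poly(C), 2.5 mM MnCl₂, 5 mM DTT, 0.01% BSA and 0.005% Tween 20 in 20 mM Tris-HCl pH 7.5. After 15 min at 25 °C, reactions were stopped with 10 mM EDTA and dsRNA quantified by PicoGreen fluorescence (ex 480/em 520). Two independent experiments were run in triplicate.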

[7] = Metabolic stability in human liver microsomes assessed as compound remaining at 1 uM preincubated for 5 mins followed by NADPH addition and measured after 30 mins by LC-MS/MS analysis relative to control; assay type: ADME, Microsome; details: read-out: Stability
In short: (§2)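 Human or mouse liver microsomes (0.5 mg/ml) in 0.1 M phosphate buffer pH 7.4 were preincubated with compound at 1 μM for 5 min at 37 °C. An NADPH regeneration system was then added or omitted, and incubation continued 30 min at 37 °C. Reactions were stopped with acetonitrile containing internal standard. Parent compound remaining was measured by LC-MS/MS (C18 column, 0.1% formic acid water/acetonitrile).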

[8] = Metabolic stability in human liver microsomes assessed as compound remaining at 1 uM after 30 mins in absence of NADPH by LC-MS/MS analysis relative to control; assay type: ADME, Microsome; details: read-out: Stability; in short: as §2
[9] = Metabolic stability in mouse liver microsomes assessed as compound remaining at 1 uM preincubated for 5 mins followed by NADPH addition and measured after 30 mins in presence of NADPH relative to control; assay type: ADME, Microsome; details: read-out: Stability; in short: as §2
[10] = Metabolic stability in mouse liver microsomes assessed as compound remaining at 1 uM after 30 mins in absence of NADPH by LC-MS/MS analysis relative to control; assay type: ADME, Microsome; details: read-out: Stability; in short: as §2
Murine norovirus 1 = experiment: Antiviral activity against MNV-1 infected in mouse RAW264.7 cells at 0.05 to 10 uM after 48 hrs by crystal violet staining based assay; assay type: functional, cell-based
Feline calicivirus = experiment: Antiviral activity against feline calicivirus- infected in cat CRFK cells at >5 uM after 48 hrs by crystal violet staining based assay; assay type: functional, organism-based
[11] = target: T1, Nuclear factor erythroid 2-related factor 2 (Homo sapiens) (UniProt Q16236); experiment: Activation of NRF2 pathway in human HG23 cells transfected with human norovirus at 10 uM after 72 hrs by dual-luciferase reporter gene assay; assay type: cell-based
T1 sequence (whole entry): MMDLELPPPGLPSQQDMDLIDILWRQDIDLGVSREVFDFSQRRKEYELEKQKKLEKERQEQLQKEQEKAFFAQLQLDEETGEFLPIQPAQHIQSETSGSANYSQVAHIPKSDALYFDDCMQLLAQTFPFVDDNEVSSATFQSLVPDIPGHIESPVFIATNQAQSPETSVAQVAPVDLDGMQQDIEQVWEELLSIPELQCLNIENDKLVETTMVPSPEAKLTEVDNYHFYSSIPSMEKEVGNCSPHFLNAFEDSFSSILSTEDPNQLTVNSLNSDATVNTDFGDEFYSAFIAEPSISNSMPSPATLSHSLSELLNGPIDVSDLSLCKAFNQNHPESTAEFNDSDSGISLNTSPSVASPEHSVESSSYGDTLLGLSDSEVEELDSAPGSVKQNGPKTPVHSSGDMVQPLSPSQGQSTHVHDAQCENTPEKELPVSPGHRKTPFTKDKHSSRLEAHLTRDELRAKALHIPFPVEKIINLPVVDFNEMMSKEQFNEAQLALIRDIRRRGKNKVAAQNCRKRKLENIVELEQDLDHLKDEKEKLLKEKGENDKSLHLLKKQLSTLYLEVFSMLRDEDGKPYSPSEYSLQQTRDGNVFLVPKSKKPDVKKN
In short: (§3)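 HG23 cells carrying the NV replicon were transfected with a Cignal finder reporter array and then given DMSO or 10 μM test compound for 72 h. Luciferase activity for each pathway was read with a dual-luciferase reagent.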

[12] = target: T2, Heat shock factor protein 1 (Homo sapiens) (UniProt Q00613); experiment: Activation of HSF-1 in human HG23 cells transfected with human norovirus at 10 uM after 72 hrs by dual-luciferase reporter gene assay; assay type: cell-based; in short: as §3
T2 sequence (whole entry): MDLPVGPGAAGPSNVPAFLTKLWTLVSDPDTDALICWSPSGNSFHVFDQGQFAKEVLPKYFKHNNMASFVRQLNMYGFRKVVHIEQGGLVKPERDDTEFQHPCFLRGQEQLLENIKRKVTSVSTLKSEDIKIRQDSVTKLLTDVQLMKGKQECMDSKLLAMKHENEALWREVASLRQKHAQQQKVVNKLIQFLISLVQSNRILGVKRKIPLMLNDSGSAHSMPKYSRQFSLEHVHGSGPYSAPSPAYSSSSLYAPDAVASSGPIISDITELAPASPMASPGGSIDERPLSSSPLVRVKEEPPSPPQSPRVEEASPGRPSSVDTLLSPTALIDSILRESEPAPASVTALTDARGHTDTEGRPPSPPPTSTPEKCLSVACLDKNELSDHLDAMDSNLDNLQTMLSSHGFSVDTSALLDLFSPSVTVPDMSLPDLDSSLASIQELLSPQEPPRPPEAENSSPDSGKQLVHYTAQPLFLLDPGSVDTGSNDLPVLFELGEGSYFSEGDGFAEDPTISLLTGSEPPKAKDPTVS

[13] = target: T2, Heat shock factor protein 1 (Homo sapiens); experiment: Activation of HSF-1 in human HG23 cells transfected with human norovirus after 72 hrs by dual-luciferase reporter gene assay; assay type: cell-based; in short: as §3

With `C=Cc1c(OC)cc(/C=C/c2ccc(C(=O)N3CCN(Cc4ccc(C(F)(F)F)cc4)CC3)cc2)cc1OC` the Activity (Norovirus [1]) was 4.2%, the viability at 72 h, 10 µM [2] was 105% and the CC50 at 72 h [3] was greater than 100000 nM. The EC50 (Norovirus [4]) was 2430 nM, the selectivity ratio [5] was greater than 41.2 and the EC50 (Norovirus [6]) was 800 nM. The inhibition (Norovirus GII.4) was “inactive”, the remaining at 0.5 h, 1 µM [7] was 89.1% and the remaining at 0.5 h, 1 µM [8] was 94.3%. For the same molecule, the remaining at 0.5 h, 1 µM [9] was 70.5%, the remaining at 0.5 h, 1 µM [10] was 99.2% and the Activity (Murine norovirus 1) was “inactive”. For the same molecule, the Activity (Feline calicivirus) was “Active”, the Activity [11] was “Active” and the Activity [12] was “Active”. The Activity [13] was “Dose-dependent effect”.
